ChEMBL document CHEMBL4265907, “Design, synthesis and pharmacological evaluation of N4,N6-disubstituted pyrimidine-4,6-diamine derivatives as potent EGFR inhibitors in non-small cell lung cancer” (Eur J Med Chem, 2018)
Activity calls are given as the source filed them. The calls are words filed in the database; no cut-off is given here.

Columns and labels:
PC-9 = assay: Antiproliferative activity against human PC9 cells after 72 hrs by MTT assay; type: functional, cell-based; details: PC-9, 72 h
Procedure, shortened: (§1)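 Cells seeded at 3000/well in growth medium with 10% FBS and left overnight. Treated in triplicate for 72 h at nine concentrations (0.458 to 30,000 nM), with DMSO-only controls. MTT (5 mg/mL) added for the last 4 h, formazan dissolved in DMSO, absorbance read at 490 nm. IC50 from non-linear sigmoidal dose-response fit.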

NCI-H1975 [1] = assay: Antiproliferative activity against human NCI-H1975 cells after 72 hrs by MTT assay; type: functional, cell-based; details: NCI-H1975, 72 h; procedure, shortened: as §1
NCI-H3255 [2] = assay: Antiproliferative activity against human H3255 cells after 72 hrs by MTT assay; type: functional, cell-based; details: NCI-H3255, 72 h; procedure, shortened: as §1
[3] = biological target: Epidermal growth factor receptor (Homo sapiens, UniProt P00533); assay: Inhibition of N-terminal GST-tagged wild type human EGFR cytoplasmic domain (669 to 1210 residues) expressed in baculovirus expression system using FAM-labeled peptide as substrate after 10 mins by mobility shift assay
[4] = biological target: Fibroblast growth factor receptor 1 (Homo sapiens) (UniProt P11362); assay: Inhibition of N-terminal GST-tagged human FGFR1 cytoplasmic domain (398 to 822 residues) expressed in baculovirus expression system at […] using FAM-labeled peptide as substrate after 10 mins by mobility shift assay relative to control
Procedure, shortened: (§2)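 Caliper mobility-shift kinase assay. Kinase in kinase base buffer was preincubated with compound for 10 min at room temperature. FAM-labelled peptide and ATP at Km were then added, and the reaction ran at 28 °C until quenched with buffer. Screening concentration was 1 µM. Percent inhibition = (max − conversion)/(max − min) × 100, with DMSO as max and a low control as min.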

[5] = biological target: Vascular endothelial growth factor receptor 2 (Homo sapiens) (UniProt P35968); assay: Inhibition of N-terminal GST-tagged human KDR cytoplasmic domain (790 to 1356 residues) expressed in baculovirus expression system at […] using FAM-labeled peptide as substrate after 10 mins by mobility shift assay relative to control; procedure, shortened: as §2
BEAS-2B = assay: Cytotoxicity against human BEAS2B cells after 72 hrs by MTT assay; type: cell-based; procedure, shortened: as §1
[6] = biological target: Epidermal growth factor receptor (Homo sapiens, UniProt P00533, DEL747/DEL747-750); assay: Inhibition of N-terminal GST-tagged human EGFR del 747-750 mutant cytoplasmic domain expressed in baculovirus expression system using FAM-labeled peptide as substrate after 10 mins by mobility shift assay
HCC827 [7] = assay: Antiproliferative activity against human HCC827 cells after 72 hrs by MTT assay; type: functional, cell-based; details: HCC827, 72 h; procedure, shortened: as §1
A-431 [8] = assay: Antiproliferative activity against human A431 cells after 72 hrs by MTT assay; type: functional, cell-based; details: A-431, 72 h; procedure, shortened: as §1
HCC827 [9] = assay: Induction of apoptosis in human HCC827 cells assessed as necrotic cells at 1000 nM after 48 hrs by Annexin V-FITC/PI staining based flow cytometry (reference value: 1.41%); type: functional
A-431 [10] = assay: Induction of apoptosis in human A431 cells assessed as necrotic cells at 1000 nM after 48 hrs by Annexin V-FITC/PI staining based flow cytometry (reference value: 4.16%); type: functional
NCI-H1975 [11] = assay: Induction of apoptosis in human NCI-H1975 cells assessed as necrotic cells at 1000 nM after 48 hrs by Annexin V-FITC/PI staining based flow cytometry (reference value: 2.31%); type: functional
NCI-H3255 [12] = assay: Induction of apoptosis in human H3255 cells assessed as early apoptotic cells at 1000 nM after 48 hrs by Annexin V-FITC/PI staining based flow cytometry (reference value: 3.22%); type: functional
A-431 [13] = assay: Induction of apoptosis in human A431 cells assessed as viable cells at 1000 nM after 48 hrs by Annexin V-FITC/PI staining based flow cytometry (reference value: 90.3%); type: functional; details: A-431, 48 h, read-out: Activity
NCI-H1975 [14] = assay: Cell cycle arrest in human NCI-H1975 cells assessed as accumulation at G2/M phase at 500 nM after 24 hrs by propidium iodide staining based flow cytometry; type: functional
Procedure, shortened: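 H1975 cells (2×10^5) seeded in 6-well plates overnight, then given fresh growth medium with drug (50–500 nM range; reference drug 500 nM) or 1‰ DMSO control for 24 h; cells collected with medium, washed in cold PBS, fixed in 70% cold ethanol at –20 °C overnight, stained with PI/RNase buffer, analysed by flow cytometry; triplicates, mean ± SEM.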

NCI-H1975 [15] = assay: Induction of apoptosis in human NCI-H1975 cells assessed as early apoptotic cells at 1000 nM after 48 hrs by Annexin V-FITC/PI staining based flow cytometry (reference value: 2.07%); type: functional
NCI-H1975 [16] = assay: Induction of apoptosis in human NCI-H1975 cells assessed as late apoptotic cells at 1000 nM after 48 hrs by Annexin V-FITC/PI staining based flow cytometry (reference value: 1.91%); type: functional
NCI-H3255 [17] = assay: Induction of apoptosis in human H3255 cells assessed as late apoptotic cells at 1000 nM after 48 hrs by Annexin V-FITC/PI staining based flow cytometry (reference value: 1.77%); type: functional
HCC827 [18] = assay: Induction of apoptosis in human HCC827 cells assessed as viable cells at 1000 nM after 48 hrs by Annexin V-FITC/PI staining based flow cytometry (reference value: 94.6%); type: functional; details: HCC827, 48 h, read-out: Activity
A-431 [19] = assay: Induction of apoptosis in human A431 cells assessed as early apoptotic cells at 1000 nM after 48 hrs by Annexin V-FITC/PI staining based flow cytometry (reference value: 3.40%); type: functional
NCI-H3255 [20] = assay: Induction of apoptosis in human H3255 cells assessed as viable cells at 1000 nM after 48 hrs by Annexin V-FITC/PI staining based flow cytometry (reference value: 87.9%); type: functional; details: NCI-H3255, 48 h, read-out: Activity
HCC827 [21] = assay: Induction of apoptosis in human HCC827 cells assessed as late apoptotic cells at 1000 nM after 48 hrs by Annexin V-FITC/PI staining based flow cytometry (reference value: 1.15%); type: functional
NCI-H3255 [22] = assay: Induction of apoptosis in human H3255 cells assessed as necrotic cells at 1000 nM after 48 hrs by Annexin V-FITC/PI staining based flow cytometry (reference value: 7.06%); type: functional
A-431 [23] = assay: Induction of apoptosis in human A431 cells assessed as late apoptotic cells at 1000 nM after 48 hrs by Annexin V-FITC/PI staining based flow cytometry (reference value: 2.11%); type: functional
NCI-H1975 [24] = assay: Induction of apoptosis in human NCI-H1975 cells assessed as viable cells at 1000 nM after 48 hrs by Annexin V-FITC/PI staining based flow cytometry (reference value: 93.7%); type: functional; details: NCI-H1975, 48 h, read-out: Activity
HCC827 [25] = assay: Induction of apoptosis in human HCC827 cells assessed as early apoptotic cells at 1000 nM after 48 hrs by Annexin V-FITC/PI staining based flow cytometry (reference value: 2.83%); type: functional

Sequence of Epidermal growth factor receptor (Homo sapiens, UniProt P00533) (P00533 whole entry, the tested form may be a part): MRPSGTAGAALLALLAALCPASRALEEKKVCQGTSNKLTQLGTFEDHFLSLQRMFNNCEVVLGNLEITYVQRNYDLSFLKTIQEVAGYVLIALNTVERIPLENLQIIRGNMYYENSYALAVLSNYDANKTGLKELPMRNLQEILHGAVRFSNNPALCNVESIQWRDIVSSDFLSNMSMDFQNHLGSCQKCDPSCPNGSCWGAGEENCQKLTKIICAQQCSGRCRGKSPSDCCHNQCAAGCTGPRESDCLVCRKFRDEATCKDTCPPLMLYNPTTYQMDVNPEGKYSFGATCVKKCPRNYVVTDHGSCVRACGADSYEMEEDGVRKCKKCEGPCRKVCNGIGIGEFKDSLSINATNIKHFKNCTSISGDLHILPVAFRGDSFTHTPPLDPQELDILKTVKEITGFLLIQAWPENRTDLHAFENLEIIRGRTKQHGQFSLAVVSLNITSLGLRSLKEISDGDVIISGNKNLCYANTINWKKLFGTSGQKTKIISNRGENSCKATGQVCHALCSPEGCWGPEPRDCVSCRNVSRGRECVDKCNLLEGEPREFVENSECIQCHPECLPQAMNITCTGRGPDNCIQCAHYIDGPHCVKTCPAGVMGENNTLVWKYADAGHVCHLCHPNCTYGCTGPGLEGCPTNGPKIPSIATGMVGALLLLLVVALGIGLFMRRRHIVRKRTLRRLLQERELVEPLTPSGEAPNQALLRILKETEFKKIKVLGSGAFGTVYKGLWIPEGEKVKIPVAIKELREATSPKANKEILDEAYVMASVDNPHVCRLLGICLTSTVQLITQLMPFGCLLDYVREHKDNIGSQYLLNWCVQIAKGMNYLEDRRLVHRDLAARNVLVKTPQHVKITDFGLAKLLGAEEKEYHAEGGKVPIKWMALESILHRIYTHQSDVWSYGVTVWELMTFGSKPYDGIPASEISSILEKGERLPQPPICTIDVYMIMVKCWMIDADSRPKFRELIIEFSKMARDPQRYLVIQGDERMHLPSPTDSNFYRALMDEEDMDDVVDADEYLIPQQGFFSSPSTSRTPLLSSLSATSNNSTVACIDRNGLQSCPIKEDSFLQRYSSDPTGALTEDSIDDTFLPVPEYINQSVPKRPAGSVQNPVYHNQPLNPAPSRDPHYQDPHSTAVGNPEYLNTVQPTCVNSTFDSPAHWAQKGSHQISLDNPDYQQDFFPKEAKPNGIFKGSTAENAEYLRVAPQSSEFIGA
Sequence of Epidermal growth factor receptor (Homo sapiens, UniProt P00533, DEL747/DEL747-750) (P00533 with tags, fused parts or gaps DEL747/DEL747-750 limits assumed): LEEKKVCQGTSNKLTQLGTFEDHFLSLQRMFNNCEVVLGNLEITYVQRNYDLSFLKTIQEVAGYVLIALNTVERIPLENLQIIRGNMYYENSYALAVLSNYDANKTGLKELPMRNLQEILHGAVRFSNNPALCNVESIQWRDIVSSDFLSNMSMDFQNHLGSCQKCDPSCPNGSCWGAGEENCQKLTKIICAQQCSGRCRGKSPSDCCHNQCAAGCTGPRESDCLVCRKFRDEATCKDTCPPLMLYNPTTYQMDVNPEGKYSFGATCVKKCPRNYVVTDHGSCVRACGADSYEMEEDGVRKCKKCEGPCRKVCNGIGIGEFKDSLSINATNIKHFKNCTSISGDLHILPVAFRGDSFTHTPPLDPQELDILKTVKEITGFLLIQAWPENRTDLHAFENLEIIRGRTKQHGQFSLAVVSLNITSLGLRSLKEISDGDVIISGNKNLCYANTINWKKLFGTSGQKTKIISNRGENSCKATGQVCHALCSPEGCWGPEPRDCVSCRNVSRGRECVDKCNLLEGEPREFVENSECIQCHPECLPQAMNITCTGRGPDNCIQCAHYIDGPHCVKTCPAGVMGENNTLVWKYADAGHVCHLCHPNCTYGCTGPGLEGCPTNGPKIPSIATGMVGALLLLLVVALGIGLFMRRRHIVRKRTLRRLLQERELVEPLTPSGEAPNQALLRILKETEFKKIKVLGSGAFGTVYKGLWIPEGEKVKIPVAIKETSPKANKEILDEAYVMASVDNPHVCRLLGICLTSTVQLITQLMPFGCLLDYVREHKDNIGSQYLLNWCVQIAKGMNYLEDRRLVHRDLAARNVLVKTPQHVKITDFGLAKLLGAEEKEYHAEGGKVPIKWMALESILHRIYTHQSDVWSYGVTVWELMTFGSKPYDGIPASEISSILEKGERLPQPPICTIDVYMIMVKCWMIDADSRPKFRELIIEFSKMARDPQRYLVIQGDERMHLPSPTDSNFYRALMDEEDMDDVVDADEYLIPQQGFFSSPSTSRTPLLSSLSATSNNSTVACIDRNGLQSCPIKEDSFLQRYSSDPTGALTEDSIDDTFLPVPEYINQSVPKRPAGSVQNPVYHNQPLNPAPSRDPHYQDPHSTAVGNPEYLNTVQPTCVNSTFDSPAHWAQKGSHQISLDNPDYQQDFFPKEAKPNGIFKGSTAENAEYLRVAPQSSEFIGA
Sequence of Vascular endothelial growth factor receptor 2 (Homo sapiens) (P35968 whole entry, the tested form may be a part): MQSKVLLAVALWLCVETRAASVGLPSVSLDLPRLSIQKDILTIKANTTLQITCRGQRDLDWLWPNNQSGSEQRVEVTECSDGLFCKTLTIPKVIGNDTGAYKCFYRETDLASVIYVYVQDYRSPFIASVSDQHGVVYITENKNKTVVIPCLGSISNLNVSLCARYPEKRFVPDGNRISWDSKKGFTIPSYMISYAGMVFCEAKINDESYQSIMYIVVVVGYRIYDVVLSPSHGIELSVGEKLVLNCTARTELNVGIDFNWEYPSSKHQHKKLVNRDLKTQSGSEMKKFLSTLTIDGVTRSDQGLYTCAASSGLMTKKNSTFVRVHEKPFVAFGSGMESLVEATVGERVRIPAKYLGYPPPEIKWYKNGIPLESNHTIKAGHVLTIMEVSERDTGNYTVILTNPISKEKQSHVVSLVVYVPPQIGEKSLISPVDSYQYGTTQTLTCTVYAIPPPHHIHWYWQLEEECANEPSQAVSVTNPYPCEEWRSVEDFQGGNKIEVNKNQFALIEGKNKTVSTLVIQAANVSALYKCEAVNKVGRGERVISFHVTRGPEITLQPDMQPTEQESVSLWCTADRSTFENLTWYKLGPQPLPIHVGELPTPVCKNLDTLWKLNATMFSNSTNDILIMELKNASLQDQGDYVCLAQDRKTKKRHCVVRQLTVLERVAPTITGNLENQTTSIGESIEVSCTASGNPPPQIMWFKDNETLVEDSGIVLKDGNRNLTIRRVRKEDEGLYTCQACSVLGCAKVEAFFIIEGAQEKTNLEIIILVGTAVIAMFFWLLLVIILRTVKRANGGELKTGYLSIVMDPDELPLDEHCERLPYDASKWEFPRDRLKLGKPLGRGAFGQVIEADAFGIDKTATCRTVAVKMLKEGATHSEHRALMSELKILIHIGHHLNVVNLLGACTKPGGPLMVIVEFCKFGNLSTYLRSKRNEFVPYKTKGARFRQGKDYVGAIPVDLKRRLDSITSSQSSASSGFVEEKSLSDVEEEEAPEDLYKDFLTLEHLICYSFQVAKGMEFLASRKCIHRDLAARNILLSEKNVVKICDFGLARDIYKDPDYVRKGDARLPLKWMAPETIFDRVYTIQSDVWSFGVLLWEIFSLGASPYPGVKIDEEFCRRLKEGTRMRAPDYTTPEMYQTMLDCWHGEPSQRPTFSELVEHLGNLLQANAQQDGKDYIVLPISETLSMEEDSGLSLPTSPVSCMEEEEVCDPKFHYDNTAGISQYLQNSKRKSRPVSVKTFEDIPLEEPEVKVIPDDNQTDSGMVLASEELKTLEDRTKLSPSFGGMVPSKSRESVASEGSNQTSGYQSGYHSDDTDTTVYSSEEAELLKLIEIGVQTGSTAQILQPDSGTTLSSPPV

Row | SMILES | IC50 (PC-9) | IC50 (NCI-H1975 [1]) | IC50 (NCI-H3255 [2]) | IC50 [3] | inhibition [4] | inhibition [5] | IC50 (BEAS-2B) | IC50 [6] | IC50 (HCC827 [7]) | IC50 (A-431 [8]) | further results
1 | CCOc1ccc(Nc2cc(NC(=O)c3ccccc3)ncn2)cc1 | 2090 nM | 7.07 µM | 9.17 µM | > 10000 nM | -8.8% | 11.3% | 17.4 µM | 754 nM | 7 µM | 6.54 µM | 
2 | COc1cccc(Nc2cc(Nc3cccc(Cl)c3)ncn2)c1 | 1660 nM | > 30 µM | > 30 µM | > 10000 nM | -3.8% | 19.2% | 17.6 µM | 974 nM | 4.04 µM | 15.2 µM | 
3 | Clc1ccc(Nc2cc(Nc3cccc(Cl)n3)ncn2)cc1 | 1180 nM | > 30 µM | > 30 µM | 324 nM | -5.7% | 8.5% | 18.1 µM | 229 nM | > 30 µM | > 30 µM | 
4 | CCOC(=O)CCCC(=O)Nc1cc(Nc2cccc(Cl)c2)ncn1 | > 30000 nM | > 30 µM | > 30 µM | 27 nM | 0.5% | 16% | 21.1 µM | > 10000 nM | > 30 µM | 0.49 µM | 
5 | O=C(O)CCC(=O)Nc1cc(Nc2ccc(Cl)cc2)ncn1 | 790 nM | 2.73 µM | 4.37 µM | > 10000 nM | 5.2% | 15.7% | 19 µM | 792 nM | 3.13 µM | 1.9 µM | 
6 | O=C(O)CCCC(=O)Nc1cc(Nc2ccccc2)ncn1 | 940 nM | 1.85 µM | 2.94 µM | > 10000 nM | -4% | 4.9% | 17.9 µM | 105 nM | 2.22 µM | 1.19 µM | 
7 | O=C(Nc1cc(Nc2ccc(Cl)cc2)ncn1)c1ccc(F)cc1 | 820 nM | 17.6 µM | > 30 µM | > 10000 nM | 16.3% | 9.3% | 18.6 µM | 1410 nM | > 30 µM | > 30 µM | 
8 | COc1cc2ncnc(Nc3cccc(Cl)c3F)c2cc1OC(=O)N1CCN(C)C[C@H]1C [AZD-3759] | 50 nM | 24.2 µM | 0.09 µM |  |  |  | 18.7 µM |  | 0.03 µM | 3.5 µM | Activity (HCC827 [9]): 2.77%; Activity (A-431 [10]): 1.17%; Activity (NCI-H1975 [11]): 2.65%; Activity (NCI-H3255 [12]): 8.51%; viability at 1 µM (A-431 [13]): 88.6%; Activity (NCI-H1975 [14]): inactive; Activity (NCI-H1975 [15]): 9.95%; Activity (NCI-H1975 [16]): 5.39%; Activity (NCI-H3255 [17]): 1.71%; viability at 1 µM (HCC827 [18]): 78.4%; Activity (A-431 [19]): 7.35%; viability at 1 µM (NCI-H3255 [20]): 83.7%; Activity (HCC827 [21]): 12.8%; Activity (NCI-H3255 [22]): 6.05%; Activity (A-431 [23]): 2.88%; viability at 1 µM (NCI-H1975 [24]): 82%; Activity (HCC827 [25]): 6.11%
9 | COc1ccc(OC)c(Nc2cc(Nc3ccc(N4CCN(C)CC4)cc3)ncn2)c1 | > 30000 nM | > 30 µM | > 30 µM | 288 nM | 4.7% | 28.5% | 18.1 µM | > 10000 nM | 24.3 µM | > 30 µM | 
10 | O=C(Nc1cc(N2CCOCC2)ncn1)c1ccc(F)cc1 | 870 nM | 1.97 µM | 1.87 µM | 131 nM | 8.8% | 31% | 20.9 µM | 63 nM | 1.96 µM | 1.13 µM | 
11 | COc1ccc(OC)c(Nc2cc(Nc3ccc(F)cc3)ncn2)c1 | 640 nM | > 30 µM | > 30 µM | 336 nM | -3.1% | 12.4% | 18 µM | 208 nM | 1.72 µM | > 30 µM | 
12 | COc1ccc(OC)c(Nc2cc(NCCc3cccs3)ncn2)c1 |  |  |  | 125 nM | -8.2% | 14.6% |  | 102 nM |  |  | 
13 | CCOC(=O)CCC(=O)Nc1cc(Nc2cccc(Br)c2)ncn1 |  |  |  | > 10000 nM | -7.1% | 5.7% |  | 933 nM |  |  | 
